OX1R antag-1: antagonists of human orexin 1 receptor; CHO/OX1R cells, Fluo-8 calcium fluorescence, orexin A; inhibition, % at 5 µM; 0.43% of 330,000 active; O43613; AID 434989;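 active = inhibition above its plate's threshold, mean inhibition of all tested compounds on the plate plus 3 SD, cut at about 37% in these data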
CHO parental Ca: signal in parental CHO cells, OX1R antagonist counter-screen; inhibition, % at 5.6 µM; 0.63% of 330,000 active; parental CHO-K1, ATP-induced calcium, Fluo-8 fluorescence;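 active = inhibition above that plate's mean sample inhibition plus 3 SD, cut at about 26% in these data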
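Measured by: calcium-sensitive Fluo-8 fluorescence / Test system: CHO parental line / Controls: ATP-challenged DMSO wells low, unchallenged DMSO wells high / Measure: % inhibition / Compound: single nominal dose of 5.6 µM per compound / Replicates: single well per compound, no replicates / Reagent: ATP as calcium-mobilizing challenge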
V1R ag counter: V1a receptor agonism, counter-screen for OXTR agonists | CHO-V1R cells, Fluo-8 calcium fluorescence, agonist mode; 0% DMSO, 100% 3 nM vasopressin | activation, % at 3 µM | 0.25% of 320,000 active | AID 2797;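 active = activation above the mean activation of all tested compounds plus 3 SD, per screening run, cut at about 20% in these data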;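 also: signal is peak over basal fluorescence ratio across a 100 second FLIPR read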
Target sequence (P37288 whole entry, looked up): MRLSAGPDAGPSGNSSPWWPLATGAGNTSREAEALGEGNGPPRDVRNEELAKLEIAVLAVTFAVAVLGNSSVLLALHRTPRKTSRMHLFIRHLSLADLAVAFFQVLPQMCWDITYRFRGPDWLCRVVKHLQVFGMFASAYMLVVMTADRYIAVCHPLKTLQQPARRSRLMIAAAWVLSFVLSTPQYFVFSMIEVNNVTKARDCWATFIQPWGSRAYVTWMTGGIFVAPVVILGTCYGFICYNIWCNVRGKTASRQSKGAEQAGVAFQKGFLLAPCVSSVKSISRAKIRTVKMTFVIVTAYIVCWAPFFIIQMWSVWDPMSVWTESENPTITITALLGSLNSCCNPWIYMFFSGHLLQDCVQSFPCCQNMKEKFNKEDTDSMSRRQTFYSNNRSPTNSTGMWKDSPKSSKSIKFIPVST
OXTR ag: activates the human oxytocin receptor | AID 2435 | 0.32% of 320,000 active | CHO-OTR cells, Fluo-8 calcium fluorescence; normalized: DMSO 0%, oxytocin 100% | P30559 | activation, % at 3 µM;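 active = activation above the mean of all tested compounds plus 3 SD, cutoff set per screening run, cut at about 20% in these data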;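 also: peak over basal fluorescence ratio from a 100 s FLIPR kinetic read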
OX1R antag-2: blocks the human orexin 1 receptor | O43613 | OX1R-expressing cells, FRET antagonist read-out | inhibition, % at 6.6 µM | 1.8% of 330,000 active | AID 485270; in the data active = inhibition mostly above about 38%, no sharp cut-off; inactive = mostly below about 40%
OXTR potentiator: potentiators of human oxytocin receptor; 0.061% of 320,000 active; P30559; CHO-OTR cells, Fluo-8 calcium fluorescence, potentiator mode; 0% = oxytocin EC15, 100% = EC100; AID 2445; activation, % at 3 µM;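 active = activation above that plate's cutoff, the mean activation of tested compounds plus 3 SD, cut at about 6.6% in these data, passing the limit was not always enough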
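Measured by – Fluo-8 calcium dye fluorescence · Test system – human OTR in CHO cells · Dosing – one concentration, 3.0 µM compound · Controls – EC15 oxytocin alone as 0%, 75 nM oxytocin as 100% · Evaluation – normalized max/min fluorescence ratio, % activation · Timing – 6 min pre-incubation, 100 s read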
A number is an active result; - = inactive. Hits are enriched below; roughly 2.7% of the tested compounds scored in any of these assays.

SMILES	OX1R antag-1	CHO parental Ca	V1R ag counter	OXTR ag	OX1R antag-2	OXTR potentiator
CCN(CC)C(c1ccc(F)cc1)c1nnnn1C1CCCCC1 (stereo unspecified)	-	-	-	-	-	-
Cc1ccccc1OCCOc1cccc(/C=N/NC(=O)Cc2nnc(N)s2)c1	48	53	-	-	-	-
Cc1ccc2nsnc2c1S(=O)(=O)NCc1ccc2c(c1)OCO2	-	-	-	-	43.5	-
O=C(Nc1ccc(OCc2ccccc2)cc1)c1cccnc1	-	-	22.2	21.3	-	-
O=[N+]([O-])c1ccc(Cl)c(S(=O)(=O)/N=C(/c2ccccc2)N2CCOCC2)c1	-	-	-	-	51	-
CC(CCCC(C)(C)O)NC(=O)c1cc(COc2ccc3ncccc3c2)on1 (stereo unspecified)	-	24.5	-	-	-	-
COc1ccc(OC)c(NC(=S)N2c3ccccc3CC2C)c1 (stereo unspecified)	-	-	-	-	-	-
O=c1c2ccccc2nc(SCc2ccc(F)cc2Cl)n1CCCN1CCOCC1	-	-	-	-	-	-
COc1ccc(S(=O)(=O)NCC(=O)N(CC2CCCO2)C(C(=O)NC2CCCC2)C(C)C)cc1 (stereo unspecified)	-	-	-	-	-	-
CCOC(=O)COn1c(=O)c(-c2ccc(OC)c(OC)c2)[n+]([O-])c2ccccc21	-	-	-	-	51.5	-
O=C(Nc1ccc(Cl)c(Cl)c1)c1ccc(Cl)c(Cl)c1	39.8	58.9	-	-	91.7	-
Cc1cc(/C=N/Nc2ncnc(N)c2[N+](=O)[O-])c(C)n1-c1ccccc1	-	-	-	-	51	-
O=C1C(Nc2ccccc2)=C(NS(=O)(=O)c2ccccc2)C(=O)c2ccccc21	-	-	-	-	-	-
Cc1c(C(=O)O)nn(-c2ccccc2)c(=O)c1C#N	-	-	-	-	60	-
Oc1ccc(-c2csc(Nc3ncccn3)n2)c(O)c1	-	-	-	-	-	-
NCC1CC2c3ccccc3C1c1ccccc12 (stereo unspecified)	-	-	-	-	-	-
CN1C(=O)c2cccc3c(S(N)(=O)=O)ccc1c23	-	-	-	-	-	-
COc1ccc(CCN2CC(C(=O)N(C)CC(=O)Nc3cccc(F)c3)CC2=O)cc1OC (stereo unspecified)	-	-	-	-	-	-
CC1CCN(C(=O)C(C)Sc2nc(-c3ccccc3)cc(C(F)(F)F)n2)CC1 (stereo unspecified)	-	30	-	-	-	-
Cc1cccc(C(=O)NC(=S)NNC(=O)c2ccc(Cl)cc2)c1	74.7	64.4	112.5	98.2	-	-
CC1(C)NC(=O)N(CC(O)COc2ccc(-c3ccccc3)cc2)C1=O (stereo unspecified)	-	-	-	-	-	-
COc1ccc(CNC(=O)CN2C(=O)CSc3ccc(S(=O)(=O)N4CCOCC4)cc32)cc1	-	-	-	-	-	-
O=C(CSC1=NS(=O)(=O)c2ccccc2N1)Nc1cccc(F)c1	-	-	-	-	-	-
O=C(Nc1ccc(Cl)cc1)c1cc2c(cc1O)[nH]c1ccccc12	55	72	-	-	52	-
CC1=NN(c2ccccc2)C(=O)/C1=C\C=C1\N(C)c2ccccc2C1(C)C	50	-	36	31	-	-
SMILES	OX1R antag-1	CHO parental Ca	V1R ag counter	OXTR ag	OX1R antag-2	OXTR potentiator
CC(=O)N[C@@H](Cc1c[nH]c2ccccc12)C(=O)OCC(=O)Nc1ccc(Cl)c(S(=O)(=O)N(C)C)c1	-	-	-	-	54	-
O=C(CCC1CCCN(C(=O)c2cc3ccccc3o2)C1)NCc1ccc(F)c(F)c1 (stereo unspecified)	-	-	-	-	-	-
O=C(c1cc(C(=O)N2CCCC2)cc([N+](=O)[O-])c1)N1CCCC1	-	-	-	-	-	-
COc1ccccc1CNS(=O)(=O)c1ccc2c(c1)CC(C)N2C(=O)C1CC1 (stereo unspecified)	-	-	-	-	-	-
CCOC(=O)C(=CNc1ccc2c(c1)c1ccccc1n2CC)C(=O)OCC	-	-	-	-	-	-
Cc1ccc(NS(=O)(=O)c2cc(C(=O)N(C)C3CCN(C)CC3)ccc2Cl)cc1Cl	-	-	-	-	-	-
NC(=O)C1CCN(C2=C(NS(=O)(=O)c3ccc(Br)cc3)C(=O)c3ccccc3C2=O)CC1	-	-	-	-	76.3	-
N#C/C(=N/Nc1ccc(OC(F)(F)F)cc1)C(N)=S	40.5	-	-	-	53.9	-
CCn1nc([N+](=O)[O-])c(C(C#N)c2nc3cc(C(F)(F)F)ccc3s2)c(Cl)c1=O (stereo unspecified)	-	-	-	-	62.0	-

Compound activity deposited in PubChem BioAssay by The Scripps Research Institute Molecular Screening Center.
